The list is not random: actives were taken first. Their share in the collection is about 1.9%.
PGC1a acetyl inh = lowers PGC1a acetylation signal in U2OS cells | AlphaScreen anti-acetyl-lysine; with virally co-expressed GCN5 acetyltransferase | inhibition, % at 15.6 µM | 350,000 compounds, 0.17% hits;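 active means every replicate shows inhibition of at least 40%; inconclusive means mean inhibition at least 40% but some replicate below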;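 further: 0% = neutral control wells and 100% = positive control wells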
F508del corr = correctors of CFTR F508del function in bronchial epithelial cells; activity (quench increase), % at 7.58 µM; CFBE cells, YFP halide quenching; stimulated with forskolin plus potentiator P3; % fluorescence drop versus neutral controls; 350,000 compounds, 0.36% hits; AID 720511;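 active means mean added fluorescence quench of at least 8% versus neutral control, with both replicates also reaching 8%; inconclusive means only one of the mean or replicate conditions met; inactive means mean below 8% and not both replicates reaching 8%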;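 further: cells transiently co-express mutant CFTR-F508del with the halide-sensitive YFP; corrector assay measuring rescue of mutant channel to the surface after 24 h compound exposure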
Cneo AK release = causes C. neoformans cell lysis; adenylate kinase release luminescence, 4 h; normalised: neutral wells 0, clomiphene wells 100; lysis activity, % at 15 µM; 360,000 compounds, 0.2% hits; AID 651654;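 active means mean lysis activity across replicates of at least 80%, whatever share of replicates individually reach that level; inactive means mean lysis activity below 80%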
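Material: C. neoformans cells | Amount: Yeast cell density of 5 × 10^6 cells/mL | Medium: Fresh YPD growth medium | Dosing: Single dose | Times: Static 4 h at 37 °C with compound, 1 h detection | Detection: AK luminescence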
XiGFP reactiv = activators of X-chromosome reactivation in mouse fibroblasts; activation, % at 7.58 µM; XiGFP mouse fibroblasts, % GFP-positive cells imaging, 3 d; cells co-treated with 5-aza-dC sensitizer; scaled so ellipticine positive control = 100%; 360,000 compounds, 0.055% hits;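 active means mean normalized replicate activation at least 10% and every replicate at or above 10%; inconclusive means only one of the two criteria met; inactive means mean below 10% and not all replicates reach 10%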;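 further: 0% = median of on-plate neutral control wells and 100% = ellipticine 6 µM median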
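System: XiGFP fibroblasts, SV40-immortalized. Medium: DMEM plus 5-aza-dC sensitizer. Doses: single point. Timing: 3 d treatment, 15 min room-temperature fixation. Control set: ellipticine 6 µM.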
DENV2 CPE rescue = protects cells from dengue virus 2 cytopathic effect | DENV2-infected cells, cytopathic effect rescue, plate reader | CPE inhibition, % at 9.99 µM | 350,000 compounds, 1.7% hits | AID 651640; in the data active means CPE inhibition above about 20%, passing the limit was not always enough; inconclusive means no clear call, values can overlap the other calls; tested in BHK-21 cells;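 further: 0% = median of neutral control wells and 100% = median of positive control wells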
FN deposit inh = fibronectin deposition inhibition. AH1F fibroblasts, Alexa488-fibronectin deposition fluorescence, overnight. inhibition, % at 12.6 µM. 350,000 compounds, 0.086% hits;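 active means mean inhibition across replicates of 30% or more, regardless of how many single replicates reach that level; inconclusive means mean under 30% yet at least half of replicates reach 30%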;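 further: positive control wells lacked labelled fibronectin entirely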
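Assay system: AH1F fibroblasts / Quantity: 10000 cells per well / Medium: DMEM plus 2% serum, read in PBS / Reagent: labelled fibronectin 24 nM / Dosing: single dose, pinned / Times: 1 h cell attachment, overnight exposure to compound and label / Signal: fluorescence, ex 485 nm, em 525 nm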
The depositor's hits bear a star; ? = inconclusive; · = no result given.

SMILES	PGC1a acetyl inh	F508del corr	Cneo AK release	XiGFP reactiv	DENV2 CPE rescue	FN deposit inh
CC(=O)OC1CC2(O)C3CCC4CC(O)CCC4(C)C3CCC2(C)C1C1=CC(=O)OC1 (stereo not drawn)	65*	-2	·	0	-13	13
Cc1ccccc1-n1c(/C=C/c2ccccn2)nc2ccccc2c1=O	22	3	3	0	-6	7
CC12CCC3C(CCC4(O)CC(O)CCC34C=O)C1(O)CCC2C1=CC(=O)OC1 (stereo not drawn)	·	-2	·	0	?	19
CS(=O)(=O)N1C[C@@H]2C(c3ccccc3)[C@H](C1)N2CC1CC1 (stereo partly drawn)	·	·	·	0	·	-15
Oc1cccc2nc3ccccc3nc12	7	-3	-5	·	111*	·
CC1(CCO)CC(C)(CCc2ccccc2)OO1 (stereo not drawn)	-43	0	-1	·	6	·
CNCCc1ccc(OC)c(OC)c1	14	1	0	·	51*	·
Cc1ccccc1S(=O)(=O)N1[C@@H]2Cn3c(ccc(-c4cccnc4)c3=O)[C@H]1[C@@H](C(=O)O)[C@@H]2CO	·	-3	-2	0	1	·
C=CCN1[C@@H]2CN(C(C)=O)C[C@H]1C2c1ccc(Br)cc1 (stereo partly drawn)	·	·	·	0	·	4
O=c1[nH]c(=O)n(-c2cccc3ccccc23)c(O)c1/C=N/N1CCCCC1c1cccnc1 (stereo not drawn)	-9	8.0*	-1	0	7	2
CCC(C)c1cnc(CC(C)C)c(=O)n1O (stereo not drawn)	6	2	-1	·	59*	·
C/C=C/c1ccc2c(c1)OCO2	-7	1	2	·	20*	·
C=CCN1[C@@H]2CN(CC(F)(F)F)C[C@H]1C2c1ccc(Br)cc1 (stereo partly drawn)	·	·	·	0	·	-5
CN1[C@@H](CO)[C@@H]2c3ccccc3NC[C@@H]21	16	-4	57	0	-9	-11
COC(=O)[C@H]1[C@H](CO)[C@H]2Cn3c(ccc(C4=CCCC4)c3=O)[C@@H]1N2S(=O)(=O)c1cn(C)cn1	·	0	5	2	-2	·
CC(=O)OCC12CC(OC(=O)CC(C)C)C(C)=CC1OC1C(O)C(OC(C)=O)C2(C)C12CO2 (stereo not drawn)	74*	-5	·	1	-37	9
CC(C)(O)/C=C/C(=O)[C@](C)(O)C1[C@H](O)C[C@@]2(C)C3CC=C4C(C[C@H](O)[C@@H](O)C4(C)C)[C@]3(C)C(=O)C[C@]12C (stereo partly drawn)	65*	·	-2	·	·	·
COc1ccc(-c2ccc(OC)c(OC)c2OC)cc1	-25	12*	0	0	3	4
CCC(C)C(=O)N[C@@H](c1ccccc1)[C@@H](O)C(=O)O[C@H]1C[C@@]2(O)[C@@H](OC(=O)c3ccccc3)C3[C@](C)(C(=O)[C@H](OC(C)=O)C(=C1C)C2(C)C)[C@@H](O)C[C@H]1OC[C@@]31OC(C)=O (stereo partly drawn)	-17	11*	-2	·	-14	·
O=C(Cc1ccccn1)N1CCCCN2[C@H](C1)[C@@H](c1ccc(C#Cc3ccccc3)cc1)[C@@H]2CO	7	3	0	0	-6	·
Cc1ccccc1N	-10	5	0	·	-19	·
N#Cc1ccc(-c2ccc([C@H]3[C@@H](CO)N4CCCCN(C(=O)Cc5ccccc5)C[C@@H]34)cc2)cc1	-12	-1	-3	0	-12	·
CCOC(=O)[C@]12Cc3cc(OC)ccc3[C@H]1N(CCC(=O)OC)C(=O)c1cc(OC)ccc12	·	5	·	0	-10	16
CC(=O)c1ccc2c(c1)OCO2	-4	-3	-3	·	4	·
c1ccc(-c2cc(-c3ccccc3)[n+](-c3ccccc3)c(-c3ccccc3)c2)cc1	-2	1	-1	1	8	3
SMILES	PGC1a acetyl inh	F508del corr	Cneo AK release	XiGFP reactiv	DENV2 CPE rescue	FN deposit inh
c1ccc(C2CC2)c(OCC2=NCCN2)c1	-4	3	0	0	75*	1
Cc1cccc(-n2c(O)c(/C=C3/C(c4ccccc4)=Nc4ccccc43)c(=O)[nH]c2=O)c1	·	12*	·	0	?	8
CN(C(=O)Oc1cccc2ccccc12)C1C=CCC1 (stereo not drawn)	-9	-2	6	0	65*	3
C[C@@H](N)Cc1cnc[nH]1	-2	11*	0	0	?	7
CN1OC[C@@H]2CN[C@H](c3ccc(Br)cc3)C[C@@H]21	1	1	·	0	26*	7
CC1(C)OC(c2ccccc2)=C/C(=C/C=C2C(=O)NC(=S)NC2=O)O1	·	17*	·	0	1	1
O=C(Cc1cccnc1)N1CCCCN2[C@H](CO)[C@H](c3ccc(C#CC4(O)CCCC4)cc3)[C@H]2C1	9	0	-8	0	3	·
Clc1cc(Cl)c(-c2cc(Cl)c(Cl)cc2Cl)cc1Cl	-6	-1	2	·	23*	·
CN1C[C@H]2CON(C)[C@H]2C[C@H]1c1cccc(Br)c1	12	-2	-1	·	3	6
Cc1ccccc1O	11	-1	-1	·	-21	·
C[n+]1c(-c2ccccc2)c2cc(N)ccc2c2ccc(N)cc21	3	4	-3	19*	-5	21
O=C(Cc1ccccc1)N1CCCCN2[C@H](CO)[C@H](c3ccc(C#CC4(O)CCCC4)cc3)[C@H]2C1	-4	2	0	0	-3	·
C[C@]12CC[C@H]3[C@@H](CC[C@]4(O)C[C@@H](O)CC[C@]34C=O)[C@@]1(O)CC[C@@H]2C1=CC(=O)OC1	96*	-3	-1	0	6	4
N#Cc1cccc(-c2ccc([C@@H]3[C@@H](CO)N4CCCCN(C(=O)Cc5cccnc5)C[C@@H]34)cc2)c1	10	-3	1	0	2	·
O=C(Cc1ccccc1)N1CCCCN2[C@@H](CO)[C@@H](c3ccc(C#Cc4ccccc4)cc3)[C@@H]2C1	-14	-1	0	0	9	·
CC/C=C/CC(=O)N[C@@H](c1ccccc1)[C@@H](O)C(=O)O[C@H]1C[C@@]2(O)[C@@H](OC(=O)c3ccccc3)C3[C@](C)(C(=O)[C@H](OC(C)=O)C(=C1C)C2(C)C)[C@@H](O)C[C@H]1OC[C@@]31OC(C)=O (stereo partly drawn)	-9	17*	0	·	28*	·
Cc1ccccc1-n1c(O)c(/C=C2/C(c3ccccc3)=Nc3ccccc32)c(=O)[nH]c1=O	·	·	·	0	2	6
Cc1ccc(N)c(C)c1	4	-2	-1	·	82*	·
C[C@@H]1O[C@@H](O[C@H]2C[C@@H](O)[C@]3(CO)[C@H]4[C@H](O)C[C@]5(C)[C@@H](C6=CC(=O)OC6)CC[C@]5(O)[C@@H]4CC[C@]3(O)C2)[C@H](O)[C@H](O)[C@H]1O	83*	·	-2	·	·	·
CCCN1[C@@H]2Cn3c(cccc3=O)[C@H]1[C@@H](C(=O)N(C)C)[C@@H]2CO	·	·	-1	1	-1	·

High-throughput results deposited in PubChem by Broad Institute.
